In the library only some 0.16% were active in any assay of this set; here they are far more common.
CDK5 p35 inh = inhibitors of human CDK5/p35 kinase, primary screen, biochemical, single concentration. Cyclin-dependent kinase 5 (Homo sapiens) + Cyclin-dependent kinase 5 activator 1 (Homo …. Recombinant CDK5/p35, ADP-Glo luminescence, 60 min. inhibition, % at 10 µM. hit rate 0.01% among 330,000. AID 488839, 2010;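 active = highest replicate inhibition of at least 50% and at least 75% of replicates reaching 50%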;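 also: plate controls were DMSO neutral control for no effect and GW8510 at 10 µM for full effect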
STK33 inh = inhibitors of purified STK33 kinase, primary screen, biochemical, ADP-Glo luminescence, homogeneous, cell-free | MBP phosphorylation | inhibition, % at 10 µM | hit rate 0.073% among 320,000;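 active = inhibition at or above 25%, using the most active replicate where run in duplicate; inactive = inhibition below 25%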
GSK3B inh = human GSK3beta kinase inhibitors, primary screen, biochemical, cell-free homogeneous, HTS; Glycogen synthase kinase-3 beta (Homo sapiens), P49841; GST-GSK3beta kinase, ADP-Glo luminescence, 60 min; stronger effect = lower value; activity score (negative = inhibition), % at 10 µM; hit rate 0.038% among 300,000; AID 2097, 2009;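 active = more than half of replicate wells score below -50%, meaning over 50% inhibition versus plate controls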;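 also: 0% = median DMSO wells and -100% = median GW8510 positive control wells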
Target sequence (P49841 whole entry, looked up): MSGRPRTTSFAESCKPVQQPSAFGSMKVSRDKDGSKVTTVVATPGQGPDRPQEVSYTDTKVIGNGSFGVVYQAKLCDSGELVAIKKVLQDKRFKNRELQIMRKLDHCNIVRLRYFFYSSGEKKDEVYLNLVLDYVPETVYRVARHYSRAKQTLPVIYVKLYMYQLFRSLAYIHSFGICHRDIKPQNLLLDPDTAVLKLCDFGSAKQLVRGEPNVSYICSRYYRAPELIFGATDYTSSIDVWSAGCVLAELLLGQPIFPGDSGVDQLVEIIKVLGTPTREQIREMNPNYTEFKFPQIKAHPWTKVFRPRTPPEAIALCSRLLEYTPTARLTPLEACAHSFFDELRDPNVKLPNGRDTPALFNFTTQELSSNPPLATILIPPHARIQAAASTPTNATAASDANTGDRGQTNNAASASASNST
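test system = GST-tagged human GSK3beta kinase, cell-free | reagent = 25 µM ATP with peptide substrate | dosing = one dose of 10 µM per compound | schedule = 60 min reaction, RT | detection = luminescent ADP-Glo measurement of ADP formed | control set = DMSO neutral wells and GW8510 at 20 µM as positive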
GSK3 alpha inh = blockers of GSK3A enzyme activity – biochemical, luminescence, cell-free homogeneous, HTS, primary screen. Glycogen synthase kinase-3 alpha (Homo sapiens), P49840. GSK-3 alpha kinase, ADP-Glo luminescence, 60 min. inhibition, % at 10 µM. hit rate 0.1% among 320,000;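 active = more than half of replicates show inhibition above 20%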;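 also: GST-tagged GSK-3 alpha with peptide substrate and 25 µM ATP; 0% = DMSO neutral wells and 100% = GW8510 positive control wells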
An asterisk follows results filed as active.

Screening CN1CCc2c(sc3c2c(=O)n(-c2ccccc2)c2n[nH]c(=S)n32)C1 returned CDK5 p35 inh 0, STK33 inh 36*, GSK3B inh -50* and GSK3 alpha inh 80*.
`COc1ccc(CC(=O)OCC(=O)Nc2cc(Cl)ccc2C)cc1` gave CDK5 p35 inh 0, STK33 inh -1 and GSK3 alpha inh -3.
`O=C(O)c1ccc2c(c1)S(=O)(=O)c1cc(Cl)ccc1C2=O` gave CDK5 p35 inh -1, STK33 inh -2 and GSK3 alpha inh 74*.
`CCC(C(=O)Nc1ccc2[nH]ncc2c1)c1ccccc1` (centres undefined) gave CDK5 p35 inh 4, STK33 inh 26*, GSK3B inh 2 and GSK3 alpha inh 12.
`CCCCCCCCCCOC(=O)Cn1c(COc2ccc(Cl)cc2)[n+](C)c2ccccc21` gave CDK5 p35 inh 1, STK33 inh 32*, GSK3B inh -15 and GSK3 alpha inh 32.
Screening COc1ccc(-c2oc3cc(OC)c(O)c(OC)c3c(=O)c2OC)cc1O returned CDK5 p35 inh 1, STK33 inh 1, GSK3B inh 2 and GSK3 alpha inh 0.
`CCOC(=O)c1sc(Nc2ccc(F)cc2)nc1C` gave CDK5 p35 inh 0, GSK3B inh -5 and GSK3 alpha inh -2.
For O=C1NC(=O)c2c(NC(=O)C3CCCO3)cccc21 (centres undefined) the results were CDK5 p35 inh 7, STK33 inh 1, GSK3B inh -3 and GSK3 alpha inh 8.
`Cc1cccc(NC(=O)CN(CC2CCCO2)C(=O)c2ccc(S(C)(=O)=O)cc2)c1C` (centres undefined) gave CDK5 p35 inh 0.
For COc1cc(-c2cc(=O)c3c(O)c(OC)c(OC)c(O)c3o2)ccc1O the results were CDK5 p35 inh 5, STK33 inh 46*, GSK3B inh -26 and GSK3 alpha inh 42.
CC(C)C[C@H](NC(=O)c1nc[nH]c1C(=O)NCc1ccc(CNC(=O)OC(C)(C)C)cc1)C(=O)OCc1ccccc1 was read as CDK5 p35 inh 1, STK33 inh 0, GSK3B inh 2 and GSK3 alpha inh -3.
`Cc1[nH]nc2c1C(c1cccs1)C1=C(CC(C)(C)CC1=O)N2` (centres undefined) gave CDK5 p35 inh 1, STK33 inh 1, GSK3B inh -82* and GSK3 alpha inh 99*.
Screening CCN1C(=O)[C@@H]2C(C(=O)c3cnccn3)=NN[C@@H]2C1=O returned CDK5 p35 inh 1, STK33 inh 0, GSK3B inh 4 and GSK3 alpha inh 1.
`COc1ccc2ccccc2c1/C=N/NC(=O)c1sc(N)c(C#N)c1C` gave CDK5 p35 inh 1, STK33 inh 1, GSK3B inh -2 and GSK3 alpha inh 5.
Screening COc1cccc(C(=O)O/N=C(\N)c2ccccn2)c1 returned CDK5 p35 inh 41, STK33 inh 37* and GSK3 alpha inh 46.
For COc1ccc(OC)c(Nc2nc(NCCCN(C)C)nc(N)c2[N+](=O)[O-])c1 the results were CDK5 p35 inh -9, STK33 inh 14, GSK3B inh -65* and GSK3 alpha inh 88*.
For COc1ccc(C(=O)O/N=C(\N)c2ccccc2)cc1 the results were CDK5 p35 inh 28, STK33 inh 26*, GSK3B inh 1 and GSK3 alpha inh 32.
For COc1cc(/C=C/C(=O)NC(=O)c2ccccc2O)ccc1O the results were CDK5 p35 inh 1, STK33 inh -1, GSK3B inh 1 and GSK3 alpha inh -1.
COc1cc(/C=N/NC(=O)c2sc(N)c(C#N)c2C)cc(Br)c1O was read as CDK5 p35 inh 1, STK33 inh 1, GSK3B inh -11 and GSK3 alpha inh 62*.
`COc1ccc(C(=O)c2sc(NC(C)C)nc2N)cc1OC` gave CDK5 p35 inh -3, STK33 inh -1 and GSK3 alpha inh 91*.
Screening c1ccc(-c2csc3ncnc(NCc4ccccn4)c23)cc1 returned CDK5 p35 inh 3, STK33 inh 3, GSK3B inh -21 and GSK3 alpha inh 25.
Cc1cccc(N2CCN(CCCNC(=O)c3ccc(NC(=O)C4=CSCCO4)cc3)CC2C)c1 (centres undefined) was read as CDK5 p35 inh -2, STK33 inh 46*, GSK3B inh 1 and GSK3 alpha inh -1.
`COc1ccccc1CNC(=O)C1CCC(=O)N(CCCc2ccccc2)C1` (centres undefined) gave CDK5 p35 inh -1, STK33 inh -1, GSK3B inh 0 and GSK3 alpha inh -2.
Screening COc1ccc(Cl)cc1S(=O)(=O)N1CCC(C(=O)NC2CC2)CC1 returned CDK5 p35 inh 2, STK33 inh -4, GSK3B inh 0 and GSK3 alpha inh -1.
`CCCCCC(=O)Nc1ccc(C(=O)COC(=O)CN2C(=O)NC3(CCCC3)C2=O)cc1` gave CDK5 p35 inh 0, STK33 inh -1, GSK3B inh 1 and GSK3 alpha inh -3.
For CN1/C(=C/C=C(/C#N)C(N)=O)C(C)(C)c2ccccc21 the results were CDK5 p35 inh 4, STK33 inh 3, GSK3B inh -35 and GSK3 alpha inh 63*.
Screening CC(C)Sc1nc2c(c(=O)[nH]1)C(c1cccs1)C1=C(CC(C)(C)CC1=O)N2 (centres undefined) returned CDK5 p35 inh -2, STK33 inh -1, GSK3B inh 2 and GSK3 alpha inh -1.
Cc1ccc(S(=O)(=O)NC(=O)C2CCCCC2)cc1 was read as CDK5 p35 inh -1, STK33 inh 0 and GSK3 alpha inh -5.
O=C1NC(=O)C(c2ccccc2[N+](=O)[O-])=C1Nc1ccc(O)c(Cl)c1 was read as CDK5 p35 inh 66* and STK33 inh 14.
`CCCCCCCCCCOC(=O)Cn1c(COc2ccccc2)[n+](C)c2ccccc21` gave CDK5 p35 inh 1, STK33 inh 11, GSK3B inh -19 and GSK3 alpha inh 23.
`C[C@H](O)c1[nH]c2cc(F)ccc2c1[C@H](C)O` gave CDK5 p35 inh 0, STK33 inh -1, GSK3B inh -2 and GSK3 alpha inh 4.
For COc1cc(/C=C/C(O)=C/C(=O)/C=C/c2ccc(O)cc2)ccc1O the results were CDK5 p35 inh -2, STK33 inh 43* and GSK3 alpha inh -3.

From PubChem
